We go through eleven molecules from ChEMBL document CHEMBL1156852, “Synthesis and biological evaluation of simple methoxylated chalcones as anticancer, anti-inflammatory and antioxidant agents” (Bioorg Med Chem, 2010).

Data set [1] deals with PANC-1. The experiment in a line: Growth inhibition of human PANC1 cells at 10 uM after 48 hrs by propidium iodide assay. As to conditions: PANC-1, 48 h, read-out: GI.
Data set [2] has as its system ACHN. Put plainly: Growth inhibition of human ACHN cells at 10 uM after 48 hrs by propidium iodide assay. The note with it: read-out: GI.
The nature of data set [3]: Toxicity against […] assessed as cell growth. The data set is classed as cell-based. Set-up: concentration or dose not given beside the values.
The test system of data set [4] is Calu-1. Put plainly: Growth inhibition of human Calu1 cells at 10 uM after 24 hrs by propidium iodide assay. Type of data set: functional. The note with it: Calu-1, 24 h, read-out: GI.
Data set [5] has as its system THP-1. The experiment in a line: Antiinflammatory activity in human THP1 cells assessed as inhibition of LPS-induced IL6 release at 10 uM preincubated for 30 mins before LPS challenge by ELISA. The data set is classed as functional.
Data set [6] has as its system Radical scavenging activity. Put plainly: Antioxidant activity assessed as radical DPPH scavenging activity at 1 mM/mL. Type of data set: functional. An outline of the steps:
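DPPH radical scavenging by the Blois method. Compound stock solutions (1 mM) were mixed with 0.3 mM DPPH in methanol in a 3 mL total reaction and left to react at room temperature.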

For data set [7], the system named is NCI-H460. The experiment in a line: Growth inhibition of human H460 cells at 10 uM after 24 hrs by propidium iodide assay. Type of data set: functional. The note with it: NCI-H460, 24 h, read-out: GI.
For data set [8], the system named is THP-1. The experiment in a line: Antiinflammatory activity in human THP1 cells assessed as inhibition of LPS-induced TNFalpha release at 10 uM preincubated for 30 mins before LPS challenge by ELISA. Type of data set: functional. On the technique in general: An ELISA detects its analyte on a solid surface through an enzyme-linked reagent.
Data set [9] relates to HCT-116. Put plainly: Growth inhibition of human HCT116 cells at 10 uM after 48 hrs by propidium iodide assay. As to conditions: HCT-116, 48 h, read-out: GI.
Data set [10] relates to HCT-116. The experiment in a line: Growth inhibition of human HCT116 cells at 700 nM after 48 hrs by propidium iodide assay. As to conditions: HCT-116, 48 h, read-out: GI.
Data set [11] relates to NCI-H460. The experiment in a line: Growth inhibition of human H460 cells at 700 nM after 48 hrs by propidium iodide assay. The note with it: NCI-H460, 48 h, read-out: GI.
Data set [12] concerns PANC-1. The experiment in a line: Growth inhibition of human PANC1 cells at 700 nM after 48 hrs by propidium iodide assay. As to conditions: PANC-1, 48 h, read-out: GI.
Data set [13] has as its system ACHN. Put plainly: Growth inhibition of human ACHN cells at 700 nM after 48 hrs by propidium iodide assay. As to conditions: read-out: GI.
Data set [14] concerns Calu-1. Put plainly: Growth inhibition of human Calu1 cells at 700 nM after 24 hrs by propidium iodide assay. Type of data set: functional. The note with it: Calu-1, 24 h, read-out: GI.
For data set [15], the system named is THP-1. Put plainly: Antiinflammatory activity in human THP1 cells assessed as inhibition of LPS-induced TNFalpha release at 1 uM preincubated for 30 mins before LPS challenge by ELISA. The data set is classed as functional. An outline of the steps:
(§1)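 PMA-differentiated THP-1 cells grown in RPMI 1640 with 10% FBS, penicillin and streptomycin. Compounds in 0.5% DMSO were added and preincubated 30 min at 37 °C, then cells were stimulated with E. coli 0127:B8 LPS. Released cytokine was quantified with a BD Biosciences kit per the manufacturer. Percent inhibition of release was calculated versus control. Cytotoxicity was checked in parallel by CCK-8.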

Data set [16] deals with THP-1. Put plainly: Antiinflammatory activity in human THP1 cells assessed as inhibition of LPS-induced IL6 release at 1 uM preincubated for 30 mins before LPS challenge by ELISA. Type of data set: functional. An outline of the steps: as §1
In data set [17] the test system is Calu-1. The experiment in a line: Growth inhibition of human Calu1 cells at 500 nM after 24 hrs by propidium iodide assay. Type of data set: functional. As to conditions: Calu-1, 24 h, read-out: GI.
Data set [18] relates to PANC-1. The experiment in a line: Growth inhibition of human PANC1 cells at 500 nM after 24 hrs by propidium iodide assay. The data set is classed as functional. The note with it: PANC-1, 24 h, read-out: GI.
Data set [19] has as its system ACHN. The experiment in a line: Growth inhibition of human ACHN cells at 500 nM after 48 hrs by propidium iodide assay. The note with it: read-out: GI.
Data set [20] concerns HCT-116. Put plainly: Growth inhibition of human HCT116 cells at 500 nM after 48 hrs by propidium iodide assay. As to conditions: HCT-116, 48 h, read-out: GI.
For data set [21], the system named is NCI-H460. Put plainly: Growth inhibition of human H460 cells at 500 nM after 48 hrs by propidium iodide assay. The note with it: NCI-H460, 48 h, read-out: GI.

For orientation: inhibition means the drop in the measured response relative to a control, in per cent. On to `COc1ccc(/C=C/C(=O)c2ccc(Cl)cc2)c(OC)c1`, for which the inhibition of growth at 10 µM in the data set with PANC-1 [1] turned out to be 29%; in the data set with ACHN [2], 28%; in the data set with Calu-1 [4] it was 28%; with NCI-H460 [7], 29%; with HCT-116 [9], 22%. The Activity in [3] came to 0%; in data set [6], 26.4%. The values for the inhibition at 10 µM in the data set with THP-1 [5] and in the data set on THP-1 [8] were 12% and 0%, respectively.
With `COc1ccc(/C=C/C(=O)c2ccc(Cl)cc2Cl)c(OC)c1`, the inhibition of growth at 10 µM in the data set on PANC-1 [1] was 35%; with ACHN [2], 35%; with Calu-1 [4] it was 30%; in the data set on NCI-H460 [7], 29%; in the data set on HCT-116 [9] it was 26%. In addition, the Activity came to 2% in [3] and 11.3% in data set [6]. Besides, the inhibition at 10 µM came out at 6% in the data set with THP-1 [5] and 0% in the data set with THP-1 [8].
Take `CN1CC[C@H](c2c(O)cc(O)c3c(=O)cc(-c4ccccc4Cl)oc23)[C@H](O)C1` [ALVOCIDIB]: the inhibition of growth at 0.7 µM in the data set on HCT-116 [10] is 71%; in the data set with NCI-H460 [11], 84%; in the data set on PANC-1 [12] it was 75%; in the data set with ACHN [13], 68%; in the data set on Calu-1 [14], 68%.
On to `COc1ccc(/C=C/C(=O)c2ccccc2)c(OC)c1`, for which the inhibition of growth at 10 µM is 94% in the data set on PANC-1 [1]; 93% with ACHN [2]; 91% with Calu-1 [4]; 92% in the data set with NCI-H460 [7]; 95% in the data set on HCT-116 [9]. Also, the figures for the Activity in data set [3] and in data set [6] were 79% and 38%, respectively. In addition, the inhibition at 10 µM amounted to 100% in the data set with THP-1 [5] and 98% in the data set on THP-1 [8].
As to `COc1ccc(C(=O)/C=C/c2ccc(OC)cc2OC)cc1`, the inhibition of growth at 10 µM turned out to be 36% with PANC-1 [1]; 45% in the data set on ACHN [2]; 31% in the data set on Calu-1 [4]; 38% in the data set on NCI-H460 [7]; 37% in the data set on HCT-116 [9]. Also, the Activity in data set [3] turned out to be 29%; in data set [6] it was 32.3%. Further, the inhibition at 10 µM in the data set on THP-1 [5] turned out to be 39%; in the data set on THP-1 [8], 0%.
As for `C[C@@H]1C[C@H]2[C@@H]3CCC4=CC(=O)C=C[C@]4(C)[C@@]3(F)[C@@H](O)C[C@]2(C)[C@@]1(O)C(=O)CO` [DEXAMETHASONE], the Activity in data set [3] was determined as 0%. In addition, the figures for the inhibition at 1 µM in the data set on THP-1 [15] and with THP-1 [16] were 73% and 84%, respectively.
With `COc1cc(/C=C/C(=O)c2ccc(Cl)cc2)cc(OC)c1OC`, the inhibition of growth at 10 µM is 66% with PANC-1 [1]; 57% in the data set on ACHN [2]; 67% with Calu-1 [4]; 54% with NCI-H460 [7]; 92% with HCT-116 [9]. Further, the figures for the Activity in [3] and in data set [6] were 79% and 36.5%, respectively. The values for the inhibition at 10 µM in the data set on THP-1 [5] and in the data set on THP-1 [8] were 100% and 98%, respectively.
As for `COc1ccc(/C=C/C(=O)c2ccc(OC)cc2OC)c(OC)c1`, the inhibition of growth at 10 µM was determined as 43% in the data set with PANC-1 [1]; 48% in the data set on ACHN [2]; 32% with Calu-1 [4]; 38% with NCI-H460 [7]; 31% with HCT-116 [9]. The Activity in [3] was found to be 35%; in [6], 31.3%. Moreover, the inhibition at 10 µM with THP-1 [5] is 81%; in the data set with THP-1 [8], 2%.
On to `COc1ccc(O)c(C(C)(C)C)c1.COc1ccc(O)cc1C(C)(C)C`, for which the Activity in [6] worked out at 74%.
For `COc1cc(/C=C/C(=O)c2ccccc2)cc(OC)c1OC`, the inhibition of growth at 10 µM with PANC-1 [1] was found to be 7%; in the data set with ACHN [2], 33%; in the data set with Calu-1 [4], 7%; with NCI-H460 [7] it was 15%; in the data set on HCT-116 [9], 0%. In addition, the Activity in [3] is 73%; in data set [6] it was 47.2%. The inhibition at 10 µM with THP-1 [5] and with THP-1 [8] was 100% in each case.
`Nc1ccn([C@@H]2O[C@H](CO)[C@@H](O)C2(F)F)c(=O)n1` [GEMCITABINE]: the inhibition of growth at 0.5 µM is 70% in the data set with Calu-1 [17]; 71% with PANC-1 [18]; 70% in the data set with ACHN [19]; 76% in the data set on HCT-116 [20]; 68% in the data set with NCI-H460 [21].
